Rows were chosen to be rich in hits. Some 3% of all compounds tested hit in one or more screens of this group.
T cruzi repl – blocks replication of Trypanosoma cruzi; T. cruzi beta-gal in NIH3T3, luminescence, 90 h; inhibition, % (no concentration beside the values); 300,000 compounds, 1.4% hits; AID 1885;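 active means mean inhibition across valid replicates above about 55%, limit read from the data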;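 further: signal also drops with host cell toxicity which is not excluded here; higher percent means less beta-gal luminescence so fewer parasites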
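System: mouse NIH/3T3 fibroblasts infected with β-gal-expressing T. cruzi Tulahuen C4 / Input: NIH/3T3 cells, 5,000 per well / Buffer or medium: Low-serum DMEM with 2% FBS / Probe or stimulus: 5000 reporter trypomastigotes per well / Schedule: ≥90 h infection period, 3 h prior cell attachment / Measured by: GalScreen luminescence, 60 min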
HSF1 activator – increases HSF-1 driven luciferase reporter signal | activation, % at 9 µM | NIH3T3-HGL HSF-1 luciferase reporter, MG132, 8 h; 100% = twice DMSO control signal | 300,000 compounds, 1.7% hits;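 active means mean replicate activation of at least 50% with a set share of replicates each reaching 50%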
Glyco luc inh – blocks N-linked glycosylation in D54 reporter cells; AID 588692; reporter increase, % at 12.5 µM; D54 ERlucT glycosylation luciferase reporter, 24 h; percent of 100 nM tunicamycin response; 360,000 compounds, 0.23% hits;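 active means mean luciferase reporter signal, scaled so untreated is 0 and the glycosylation-blocking control 100, at or above a set limit in every replicate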;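 further: luciferase carries N-glycosylation sites so blocking glycosylation raises the light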
CaV13 FRET inh – Disruptors of the CACNA1D IQ motif to Ca2+-dependent inactivation inhibitor domain association, primary screening, Förster resonance energy transfer in intact living …; HEK cells, CFP/YFP FRET ICDI-IQ, plate reader, 10 min; percent FRET-ratio fall versus neutral wells; inhibition, % at 12.3 µM; 340,000 compounds, 0.098% hits;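 active means mean replicate inhibition of at least 30% and at least 1% of replicates passing that level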
PfHsp90 set2 – reduces growth (ATP signal) of yeast expressing P. falciparum Hsp90 | S. cerevisiae expressing PfHsp90, BacTiter-Glo ATP, 48 h; yeast lacking PDR1 and PDR3 efflux regulators | inhibition, % at 9.4 µM | 310,000 compounds, 0.32% hits;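 active means every replicate shows inhibition above about 80%, whatever the replicate mean, limit read from the data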
PvdQ acylase – blocks Pseudomonas aeruginosa PvdQ acylase activity | AID 488965 | 340,000 compounds, 0.063% hits | inhibition, % at 10 µM | purified PvdQ acylase, fluorescence plate reader; in the data active means inhibition above about 30%, passing the limit was not always enough
Numbers stand for hits.

How did COc1cccc(C(NC(C)=O)c2ccc3cccnc3c2O)c1 (stereo not given) do in these assays?
T cruzi repl: 56.5; HSF1 activator: inactive; Glyco luc inh: inactive; CaV13 FRET inh: inactive; PfHsp90 set2: inactive; PvdQ acylase: inactive

What do the screens show for `COC(=O)[C@@]12C[C@@H](CC(=O)N3CCCC3)C(=O)N(CCc3ccc(OC)c(OC)c3)C1=CCC(C)(C)C2`?
CaV13 FRET inh: inactive

What do the screens show for `CCN(CC)CCN(C(=O)C1CCCCC1)c1nc2cc3c(cc2s1)OCO3`?
T cruzi repl: 61; HSF1 activator: inactive; Glyco luc inh: inactive; CaV13 FRET inh: inactive; PfHsp90 set2: inactive; PvdQ acylase: inactive

What do the screens show for `CC[n+]1c(/C=C/c2ccc(N(C)C)cc2)ccc2ccccc21`?
T cruzi repl: inactive; HSF1 activator: inactive; Glyco luc inh: inactive; PfHsp90 set2: inactive; PvdQ acylase: inactive

How did CCNC(=O)C1(C)CCCN(C(=O)c2ccc(F)c(C)c2)C1 (stereo not given) do in these assays?
Glyco luc inh: inactive; CaV13 FRET inh: inactive

What do the screens show for `CC1(C(=O)NS(=O)(=O)c2ccc(F)cc2F)CCN1C(=O)C1(c2ccc(Cl)cc2)CC1` (stereo not given)?
Glyco luc inh: inactive; CaV13 FRET inh: inactive

What do the screens show for `OC[C@H]1O[C@H](c2nc(-c3nc(-c4cccc(-n5cccc5)c4)no3)cs2)C[C@@H]1O`?
Glyco luc inh: inactive; CaV13 FRET inh: inactive

How did O=[N+]([O-])c1ccc(NC2CCCC2)cc1 do in these assays?
T cruzi repl: inactive; HSF1 activator: inactive; Glyco luc inh: inactive; CaV13 FRET inh: inactive; PfHsp90 set2: inactive; PvdQ acylase: inactive

How did S=c1[nH]c(-c2ccccc2)cn1/N=C/c1ccccc1Br do in these assays?
T cruzi repl: inactive; HSF1 activator: 64.4; Glyco luc inh: inactive; CaV13 FRET inh: inactive; PfHsp90 set2: inactive; PvdQ acylase: inactive

Results for CCCN1CCC2(CC1)NC(C(=O)O)Cc1c2[nH]c2ccccc12 (stereo not given) ?
T cruzi repl: inactive; HSF1 activator: inactive; Glyco luc inh: inactive; PfHsp90 set2: inactive; PvdQ acylase: inactive

Results for O=C(N/N=C/c1ccc(-c2cccc([N+](=O)[O-])c2)o1)c1cccs1 ?
T cruzi repl: 80.5; HSF1 activator: inactive; Glyco luc inh: inactive; CaV13 FRET inh: inactive; PfHsp90 set2: inactive; PvdQ acylase: inactive

How did O=C1C=C(Nc2ccccc2)C(=O)c2ccccc21 do in these assays?
T cruzi repl: inactive; HSF1 activator: 95.6; Glyco luc inh: inactive; PfHsp90 set2: inactive; PvdQ acylase: inactive

How did COc1ccc2cc(-c3ccccc3)ncc2c1 do in these assays?
T cruzi repl: inactive; HSF1 activator: 75; Glyco luc inh: inactive; CaV13 FRET inh: inactive; PfHsp90 set2: inactive; PvdQ acylase: inactive

What do the screens show for `CCOc1cc(/C=C\c2[nH]c(=O)[nH]c(=O)c2[N+](=O)[O-])ccc1OC(C)CC` (stereo not given)?
T cruzi repl: inactive; HSF1 activator: 63.9; CaV13 FRET inh: inactive

Results for COc1cc(/C=C2\SC(=S)N(CCC(=O)N3CCCCC3)C2=O)cc(OC)c1OC ?
T cruzi repl: inactive; HSF1 activator: inactive; Glyco luc inh: 70; CaV13 FRET inh: inactive; PfHsp90 set2: inactive; PvdQ acylase: inactive

Results for C[C@@H]1CN([C@@H](C)CO)S(=O)(=O)c2ccc(C#CC(C)(C)O)cc2O[C@H]1CN(C)C(=O)C1CCCCC1 ?
Glyco luc inh: inactive; CaV13 FRET inh: inactive

How did c1ccc(CCN2CCN(c3ncnc4c3cnn4-c3ccccc3)CC2)cc1 do in these assays?
T cruzi repl: 64; HSF1 activator: inactive; Glyco luc inh: inactive; CaV13 FRET inh: inactive; PfHsp90 set2: inactive; PvdQ acylase: inactive

What do the screens show for `O=C(Nc1cccc2ccccc12)OC[C@@H]1CSCCS(=O)(=O)N1`?
CaV13 FRET inh: inactive

How did Nc1[nH]c(C(=O)c2ccccc2)c(-c2ccccc2[N+](=O)[O-])c1C(=O)NCCc1c[nH]c2ccccc12 do in these assays?
CaV13 FRET inh: inactive

What do the screens show for `CSc1nc(-c2ccccc2)cn1-c1ccc(NC(C)=O)cc1`?
T cruzi repl: inactive; HSF1 activator: inactive; Glyco luc inh: inactive; CaV13 FRET inh: inactive; PfHsp90 set2: inactive; PvdQ acylase: inactive

What do the screens show for `COc1ccc(C2=NNC(=Nc3cc(S(=O)(=O)N(C)C)ccc3C)SC2)c(OC)c1`?
T cruzi repl: 71.8; HSF1 activator: inactive; Glyco luc inh: inactive; CaV13 FRET inh: inactive; PfHsp90 set2: inactive; PvdQ acylase: inactive

What do the screens show for `COC(=O)c1cccc(Cn2c(Cl)c(/C=N/Nc3ccccc3C)sc2=O)c1`?
T cruzi repl: inactive; HSF1 activator: 151; Glyco luc inh: inactive; CaV13 FRET inh: inactive; PfHsp90 set2: inactive; PvdQ acylase: inactive

Results for CCC/C(=C1/c2ccccc2C(=O)N1c1ccccc1)c1c(C)noc1C ?
CaV13 FRET inh: inactive

What do the screens show for `Nc1nc2c(ncn2[C@@H]2O[C@H](C(=O)N[C@H](Cc3ccccc3)C(=O)O)[C@@H](O)[C@H]2O)c(=O)[nH]1`?
CaV13 FRET inh: inactive

What do the screens show for `CCOC(=O)c1cccc(NC(=O)CSc2nc(N)cc(N)n2)c1`?
T cruzi repl: inactive; HSF1 activator: 55.2; Glyco luc inh: inactive; CaV13 FRET inh: inactive; PfHsp90 set2: inactive; PvdQ acylase: inactive

What do the screens show for `COc1cc2c(cc1NC(=O)COC(=O)[C@@H](NS(=O)(=O)c1ccccc1)C(C)C)oc1ccccc12`?
T cruzi repl: inactive; HSF1 activator: 90; Glyco luc inh: inactive; CaV13 FRET inh: inactive; PfHsp90 set2: inactive; PvdQ acylase: inactive

How did COC(=O)C1=C(C)N(C)C(=NCc2ccccc2C(F)(F)F)NC1c1ccc(Cl)cc1 (stereo not given) do in these assays?
CaV13 FRET inh: inactive

How did CCOC(=O)c1cnc(-c2ccccc2)nc1N do in these assays?
T cruzi repl: inactive; HSF1 activator: inactive; Glyco luc inh: inactive; CaV13 FRET inh: inactive; PfHsp90 set2: inactive; PvdQ acylase: 77

Results for CCOC(=O)C1=CCN(S(=O)(=O)c2ccccc2Br)C1c1ccc(Cl)cc1 (stereo not given) ?
CaV13 FRET inh: inactive

How did O=C(Nc1ccc(Cl)cc1)C1C2CCCCC21 (stereo not given) do in these assays?
T cruzi repl: inactive; HSF1 activator: 79; Glyco luc inh: inactive; CaV13 FRET inh: inactive; PfHsp90 set2: inactive; PvdQ acylase: inactive

How did CC1=CC(=O)C=C(C)C1=NOC(=O)/C=C\c1ccccc1 do in these assays?
T cruzi repl: inactive; HSF1 activator: 64.8; Glyco luc inh: inactive; CaV13 FRET inh: inactive; PfHsp90 set2: inactive; PvdQ acylase: inactive

What do the screens show for `COc1cc(CCN2C(=O)c3cccc4cccc(c34)C2=O)c(S(=O)(=O)N2CCC(C)CC2)cc1OC`?
T cruzi repl: 59; HSF1 activator: inactive; Glyco luc inh: inactive; CaV13 FRET inh: inactive; PfHsp90 set2: inactive; PvdQ acylase: inactive

Source: PubChem (Broad Institute)
